Source: ChEMBL document CHEMBL4325893, “Synthesis and antibacterial profiles of targeted triclosan derivatives” (2019)

Key:
Pseudomonas aeruginosa = test: Antibacterial activity against Pseudomonas aeruginosa ATCC 27853 after 18 hrs; assay type: functional; conditions: ATCC 27853, 18 h
Method in brief: (§1)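 Broth microdilution in Nutrient Broth No. 2; stocks in ethanol diluted to 0.01–128 µg/ml (triclosan) or 0.25–256 µg/ml (glycosides). Overnight 37 °C NB2 cultures diluted 1 in 10^4 in saline and added to the dilutions. Incubation at 37 °C with agitation, OD read every 15 min; MIC is the lowest concentration preventing any OD rise after 18 h.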

Escherichia coli [1] = test: Antibacterial activity against Escherichia coli ATCC 25922 after 18 hrs; assay type: functional; conditions: ATCC 25922, 18 h; method in brief: as §1
[2] = Antibacterial activity against Salmonella enterica subspecies enterica serotype Arizonae OCC 706 after 18 hrs; assay type: functional, Salmonella enterica subsp. enterica serovar Arizonae; conditions: OCC 706, 18 h; method in brief: as §1
Serratia marcescens = test: Antibacterial activity against Serratia marcescens OCC 217 after 18 hrs; assay type: functional; conditions: OCC 217, 18 h; method in brief: as §1
Proteus vulgaris = test: Antibacterial activity against Proteus vulgaris OCC 195 after 18 hrs; assay type: functional; conditions: OCC 195, 18 h; method in brief: as §1
[3] = tested on: Salmonella enterica subsp. enterica serovar Abony; test: Antibacterial activity against Salmonella enterica subspecies enterica serotype Abony NCTC 6017 after 18 hrs; assay type: functional; conditions: NCTC 6017, 18 h; method in brief: as §1
Escherichia coli [4] = test: Antibacterial activity against Escherichia coli 700728 after 18 hrs; assay type: functional; conditions: Escherichia coli, 700728, 18 h; method in brief: as §1
[5] = tested on: Staphylococcus epidermidis; test: Antibacterial activity against Staphylococcus epidermidis 155 after 18 hrs; assay type: functional; conditions: Staphylococcus epidermidis, 155, 18 h; method in brief: as §1
Escherichia hermannii = test: Antibacterial activity against Escherichia hermannii 33650 after 18 hrs; assay type: functional; conditions: Atlantibacter hermannii, 33650, 18 h; method in brief: as §1
Salmonella typhimurium = test: Antibacterial activity against Salmonella enterica subspecies enterica serotype typhimurium ATCC 14028 after 18 hrs; assay type: functional, Salmonella enterica subsp. enterica serovar Typhimurium; conditions: ATCC 14028, 18 h; method in brief: as §1
[6] = Antibacterial activity against Salmonella enterica subspecies enterica serotype Indiana OCC 597 after 18 hrs; assay type: functional, Salmonella enterica subsp. enterica serovar Indiana; conditions: OCC 597, 18 h; method in brief: as §1
[7] = Antibacterial activity against Enterobacter cloacae ATCC 13047 after 18 hrs; assay type: functional, Enterobacter cloacae subsp. cloacae; conditions: ATCC 13047, 18 h; method in brief: as §1
Streptococcus agalactiae = test: Antibacterial activity against Streptococcus agalactiae OCC 182 after 18 hrs; assay type: functional; conditions: OCC 182, 18 h
Method in brief: (§2)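 Broth microdilution in Nutrient Broth No. 2. Ethanol stocks were diluted in broth to 0.01–128 µg/ml for triclosan and 0.25–256 µg/ml for glycosides. Overnight 37°C NB2 cultures were diluted 1 in 10^4 in saline and added to the wells. Plates were incubated at 37°C with OD read every 15 min after agitation. MIC was the lowest concentration giving no OD increase at 18 h.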

Cronobacter sakazakii = test: Antibacterial activity against Cronobacter sakazakii 29544 after 18 hrs; assay type: functional; conditions: Cronobacter sakazakii, 29544, 18 h; method in brief: as §1
Escherichia coli [8] = test: Antibacterial activity against Escherichia coli ATCC 10536 after 18 hrs; assay type: functional; conditions: ATCC 10536, 18 h; method in brief: as §1
Streptococcus pneumoniae [9] = test: Antibacterial activity against Streptococcus pneumoniae 6305 after 18 hrs; assay type: functional; conditions: Streptococcus pneumoniae, 6305, 18 h; method in brief: as §2
Klebsiella aerogenes [10] = test: Antibacterial activity against Klebsiella aerogenes NCTC 8167 after 18 hrs; assay type: functional; conditions: NCTC 8167, 18 h; method in brief: as §1
Enterococcus faecium = test: Antibacterial activity against Enterococcus faecium ATCC 19434 after 18 hrs; assay type: functional; conditions: ATCC 19434, 18 h; method in brief: as §1
[11] = Antibacterial activity against Salmonella enterica subspecies enterica serotype Infantis OCC 2133 after 18 hrs; assay type: functional, Salmonella enterica subsp. enterica serovar Infantis; conditions: OCC 2133, 18 h; method in brief: as §1
Staphylococcus aureus [12] = test: Antibacterial activity against Staphylococcus aureus ATCC 25923 after 18 hrs; assay type: functional; conditions: ATCC 25923, 18 h; method in brief: as §1
[13] = Antibacterial activity against Salmonella enterica subspecies enterica serotype Poona NCTC 4840 after 18 hrs; assay type: functional, Salmonella enterica subsp. enterica serovar Poona; conditions: NCTC 4840, 18 h; method in brief: as §1
Salmonella enteritidis = test: Antibacterial activity against Salmonella enterica subspecies enterica serotype Enteritidis 13076 after 18 hrs; assay type: functional, Salmonella enterica subsp. enterica serovar Enteritidis; conditions: Salmonella enterica, 13076, 18 h; method in brief: as §1
Escherichia coli [14] = test: Antibacterial activity against Escherichia coli NCTC 13216 after 18 hrs; assay type: functional; conditions: NCTC 13216, 18 h; method in brief: as §1
Staphylococcus aureus [15] = test: Antibacterial activity against Staphylococcus aureus ATCC 6538 after 18 hrs; assay type: functional; conditions: ATCC 6538, 18 h; method in brief: as §1
Escherichia coli [16] = test: Antibacterial activity against Escherichia coli ATCC 11775 after 18 hrs; assay type: functional; method in brief: as §1
Citrobacter freundii [17] = test: Antibacterial activity against Citrobacter freundii OCC 851 after 18 hrs; assay type: functional; conditions: OCC 851, 18 h; method in brief: as §1
[18] = Antibacterial activity against Salmonella enterica subspecies enterica serotype Nottingham NCTC 7832 after 18 hrs; assay type: functional, Salmonella enterica subsp. enterica serovar Nottingham; conditions: NCTC 7832, 18 h; method in brief: as §1
Escherichia coli [19] = test: Antibacterial activity against Escherichia coli ATCC 35218 after 18 hrs; assay type: functional; conditions: ATCC 35218, 18 h; method in brief: as §1
Staphylococcus aureus [20] = test: Antibacterial activity against Staphylococcus aureus NCTC 13758 after 18 hrs; assay type: functional; conditions: NCTC 13758, 18 h; method in brief: as §1
Streptococcus pneumoniae [21] = test: Antibacterial activity against Streptococcus pneumoniae ATCC 49619 after 18 hrs; assay type: functional; conditions: ATCC 49619, 18 h; method in brief: as §2
[22] = tested on: Staphylococcus epidermidis; test: Antibacterial activity against Staphylococcus epidermidis ATCC 12228 after 18 hrs; assay type: functional; conditions: ATCC 12228, 18 h; method in brief: as §1
Hafnia alvei = test: Antibacterial activity against Hafnia alvei 13337 after 18 hrs; assay type: functional; conditions: Hafnia alvei, 13337, 18 h; method in brief: as §1
Escherichia coli [23] = test: Antibacterial activity against Escherichia coli OCC 122 after 18 hrs; assay type: functional; conditions: OCC 122, 18 h; method in brief: as §1
Enterococcus faecalis [24] = test: Antibacterial activity against Enterococcus faecalis ATCC 29212 after 18 hrs; assay type: functional; conditions: ATCC 29212, 18 h; method in brief: as §1
Staphylococcus aureus [25] = test: Antibacterial activity against Staphylococcus aureus OCC 106 after 18 hrs; assay type: functional; conditions: OCC 106, 18 h; method in brief: as §1
[26] = Antibacterial activity against Salmonella enterica subspecies enterica serotype Pullorum OCC 273 after 18 hrs; assay type: functional, Salmonella enterica subsp. enterica serovar Pullorum; conditions: OCC 273, 18 h; method in brief: as §1
[27] = Antibacterial activity against Salmonella enterica subspecies enterica serotype Virchow NCTC 5742 after 18 hrs; assay type: functional, Salmonella enterica subsp. enterica serovar Virchow; conditions: NCTC 5742, 18 h; method in brief: as §1
[28] = tested on: Staphylococcus haemolyticus; test: Antibacterial activity against Staphylococcus haemolyticus OCC 2223 after 18 hrs; assay type: functional; conditions: OCC 2223, 18 h; method in brief: as §2
Bacillus subtilis = test: Antibacterial activity against Bacillus subtilis NCTC 10073 after 18 hrs; assay type: functional; conditions: NCTC 10073, 18 h; method in brief: as §1
Staphylococcus aureus [29] = test: Antibacterial activity against Staphylococcus aureus ATCC 29213 after 18 hrs; assay type: functional; conditions: ATCC 29213, 18 h; method in brief: as §1
Streptococcus pyogenes = test: Antibacterial activity against Streptococcus pyogenes ATCC 19615 after 18 hrs; assay type: functional; conditions: ATCC 19615, 18 h; method in brief: as §2
Bacillus cereus = test: Antibacterial activity against Bacillus cereus ATCC 14579 after 18 hrs; assay type: functional; conditions: ATCC 14579, 18 h; method in brief: as §1
Escherichia coli [30] = test: Antibacterial activity against Escherichia coli ATCC 8739 after 18 hrs; assay type: functional; conditions: ATCC 8739, 18 h; method in brief: as §1
Enterococcus faecalis [31] = test: Antibacterial activity against Enterococcus faecalis ATCC 33186 after 18 hrs; assay type: functional; conditions: ATCC 33186, 18 h; method in brief: as §1
Staphylococcus aureus [32] = test: Antibacterial activity against Staphylococcus aureus OCC 104 after 18 hrs; assay type: functional; conditions: OCC 104, 18 h; method in brief: as §1
[33] = tested on: Staphylococcus saprophyticus; test: Antibacterial activity against Staphylococcus saprophyticus ATCC 15305 after 18 hrs; assay type: functional; conditions: ATCC 15305, 18 h; method in brief: as §2
Staphylococcus aureus [34] = test: Antibacterial activity against Staphylococcus aureus ATCC 6538P after 18 hrs; assay type: functional; method in brief: as §1
Aeromonas hydrophila = test: Antibacterial activity against Aeromonas hydrophila OCC 778 after 18 hrs; assay type: functional; conditions: OCC 778, 18 h; method in brief: as §1
Proteus mirabilis = test: Antibacterial activity against Proteus mirabilis ATCC 12453 after 18 hrs; assay type: functional; conditions: ATCC 12453, 18 h; method in brief: as §1
[35] = tested on: Staphylococcus epidermidis; test: Antibacterial activity against Staphylococcus epidermidis ATCC 14990 after 18 hrs; assay type: functional; conditions: ATCC 14990, 18 h; method in brief: as §1
Klebsiella pneumoniae [36] = test: Antibacterial activity against Klebsiella pneumoniae ATCC 10031 after 18 hrs; assay type: functional; conditions: ATCC 10031, 18 h; method in brief: as §1
[37] = Antibacterial activity against Salmonella enterica subspecies enterica serotype Dublin OCC 627 after 18 hrs; assay type: functional, Salmonella enterica subsp. enterica serovar Dublin; conditions: OCC 627, 18 h; method in brief: as §1
Citrobacter freundii [38] = test: Antibacterial activity against Citrobacter freundii 8090 after 18 hrs; assay type: functional; conditions: Citrobacter freundii, 8090, 18 h; method in brief: as §1
Klebsiella aerogenes [39] = test: Antibacterial activity against Enterobacter aerogenes ATCC 13048 after 18 hrs; assay type: functional; conditions: ATCC 13048, 18 h; method in brief: as §1
Klebsiella pneumoniae [40] = test: Antibacterial activity against Klebsiella pneumoniae ATCC 13883 after 18 hrs; assay type: functional; conditions: ATCC 13883, 18 h; method in brief: as §1
Streptococcus viridans = test: Antibacterial activity against Streptococcus viridans OCC 234 after 18 hrs; assay type: functional; conditions: OCC 234, 18 h; method in brief: as §2
Staphylococcus aureus [41] = test: Antibacterial activity against Staphylococcus aureus ATCC 9144 after 18 hrs; assay type: functional; conditions: ATCC 9144, 18 h; method in brief: as §1

Measured: MIC

OC[C@H]1O[C@@H](Oc2cc(Cl)ccc2Oc2ccc(Cl)cc2Cl)[C@H](O)[C@@H](O)[C@H]1O
32 µg/mL: Bacillus subtilis
8 µg/mL: Proteus vulgaris | Cronobacter sakazakii | Citrobacter freundii [17] | [33] | Citrobacter freundii [38] | Klebsiella aerogenes [39]
> 256 µg/mL: Pseudomonas aeruginosa | Serratia marcescens | Enterococcus faecium
4 µg/mL: Klebsiella aerogenes [10] | Proteus mirabilis
0.5 to 32 µg/mL: Escherichia coli [1] | Escherichia coli [4] | Escherichia coli [8] | Escherichia coli [14] | Escherichia coli [16] | Escherichia coli [19] | Escherichia coli [23] | Escherichia coli [30]
256 µg/mL: Streptococcus agalactiae | Bacillus cereus | Aeromonas hydrophila | Streptococcus viridans
2 µg/mL: Escherichia hermannii
2 to 16 µg/mL: [2] | [3] | Salmonella typhimurium | [6] | [11] | [13] | Salmonella enteritidis | [18] | [26] | [27] | [37]
128 µg/mL: Streptococcus pneumoniae [9] | Streptococcus pneumoniae [21] | Enterococcus faecalis [24] | Streptococcus pyogenes | Enterococcus faecalis [31]
0.5 µg/mL: all other assays above
